Measurements: publication PMC12900291 (European journal of medicinal chemistry, 2025)
In brackets after ≈: the same amount, converted by molar mass. Several values for one entry are separate records, joined by “and”; a condition that tells them apart may be missing. Identical values can stand only once. Entries after “also recorded” stand apart in the source; their conditions may differ.

How the values were obtained:
HEK-293 cells = experiment: Cell viability; format: cell-based; conditions: read-out: Cell viability IC50, 72 h exposure, MTT
Procedure, shortened: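 HEK-293.2sus cells were seeded at 9.6 × 10^3 cells/well and given a concentration gradient of test compound for 72 h at 37 °C, 5% CO2. MTT (0.5 mg/mL) was added for 3–4 h, medium removed, formazan dissolved in DMSO (15 min shaking, 21 °C), and A595 read. Cell-free background was subtracted, values taken relative to DMSO controls, and IC50 fitted by nonlinear least squares. n = 3–6.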

SERCA2a [1] = target: T1, SERCA2a (Sus scrofa, UniProt P11607); experiment: NADH-coupled enzyme-linked Ca2+-ATPase activity assay in cardiac SR vesicles; format: biochemical, porcine; conditions: for EC50 / Ca2+-ATPase [Ca2+]MAX % effect / Ca2+-ATPase [Ca2+]MID % effect: cardiac SR; for Max increase (%): Ca2+-ATPase activity, vs no compound, mean±SD, n=4-6
Intrinsic clearance = format: in vitro ADME, human; conditions: for Thalf: human liver S9 0.5 mg/mL, 1 μM compound, NADPH, 37 °C; for microsomal CLint at 1 μM: human, liver S9 fraction, pH 7.4
SERCA2a [2] = target: T1, SERCA2a; conditions: earlier HTS study; cited from earlier work
SERCA2a [3] = target: T1, SERCA2a; conditions: earlier HTS study; cited from earlier work; remark: listed apart in the source
cardiomyocytes = conditions: cited from earlier work
SERCA2a [4] = target: T1, SERCA2a; experiment: oxalate-based Ca2+-uptake; format: biochemical, porcine; conditions: cardiac SR
Procedure, shortened: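 Porcine left-ventricular SR vesicles (30 μg/mL) were prepared by differential centrifugation. Buffer: 50 mM MOPS, 100 mM KCl, 30 mg/mL sucrose, 10 mM potassium oxalate, 2 μM Fluo-4, free Ca2+ at pCa 8.0, 6.2 or 5.4, test compound 0.048–50 μM (two-fold series). Incubation 20 min at 22 °C, dark; 5 mM MgATP start; Fluo-4 decrease (ex 485/em 520 nm) tracked 15 min. Basal pCa 8.0 rate subtracted; Hill fit gives EC50 and % effect.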

SERCA1a = experiment: NADH-coupled Ca2+-ATPase activity assay in skeletal SR vesicles; format: biochemical, rabbit; conditions: Table 5 vs Table S2
Procedure, shortened: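 Light SR came from rabbit skeletal white muscle by differential centrifugation and sucrose gradient. NADH-coupled assay: 4 μg/mL SR in 50 mM MOPS pH 7.0, 100 mM KCl, 1 mM EGTA, 0.2 mM NADH, 1 mM PEP, 10 IU/mL PK and LDH, 7 μM A23187, pCa 5.4/6.2/8.0. Test compound (0.048–50 μM) 20 min; 5 mM MgATP start; A340. pCa 8.0 rate subtracted; Hill fit gives EC50 and maximal % effect.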

[5] = Solubility assay in phosphate buffer, LC-MS/MS; format: physicochemical; conditions: 50 mM phosphate buffer pH 7.4, 37 °C, 12 h
[6] = Ca2+-ATPase [Ca2+]MAX EC50 (μM), [Ca2+]MAX (pCa 5.4)
[7] = Ca2+-ATPase [Ca2+]MID EC50 (μM), [Ca2+]MID (pCa 6.2)
[8] = Ca2+-Uptake [Ca2+]MAX EC50 (μM), [Ca2+]MAX (pCa 5.4)
[9] = Ca2+-Uptake [Ca2+]MID EC50 (μM), [Ca2+]MID (pCa 6.2)

T1 sequence (P11607 1-997 isoform P11607-2): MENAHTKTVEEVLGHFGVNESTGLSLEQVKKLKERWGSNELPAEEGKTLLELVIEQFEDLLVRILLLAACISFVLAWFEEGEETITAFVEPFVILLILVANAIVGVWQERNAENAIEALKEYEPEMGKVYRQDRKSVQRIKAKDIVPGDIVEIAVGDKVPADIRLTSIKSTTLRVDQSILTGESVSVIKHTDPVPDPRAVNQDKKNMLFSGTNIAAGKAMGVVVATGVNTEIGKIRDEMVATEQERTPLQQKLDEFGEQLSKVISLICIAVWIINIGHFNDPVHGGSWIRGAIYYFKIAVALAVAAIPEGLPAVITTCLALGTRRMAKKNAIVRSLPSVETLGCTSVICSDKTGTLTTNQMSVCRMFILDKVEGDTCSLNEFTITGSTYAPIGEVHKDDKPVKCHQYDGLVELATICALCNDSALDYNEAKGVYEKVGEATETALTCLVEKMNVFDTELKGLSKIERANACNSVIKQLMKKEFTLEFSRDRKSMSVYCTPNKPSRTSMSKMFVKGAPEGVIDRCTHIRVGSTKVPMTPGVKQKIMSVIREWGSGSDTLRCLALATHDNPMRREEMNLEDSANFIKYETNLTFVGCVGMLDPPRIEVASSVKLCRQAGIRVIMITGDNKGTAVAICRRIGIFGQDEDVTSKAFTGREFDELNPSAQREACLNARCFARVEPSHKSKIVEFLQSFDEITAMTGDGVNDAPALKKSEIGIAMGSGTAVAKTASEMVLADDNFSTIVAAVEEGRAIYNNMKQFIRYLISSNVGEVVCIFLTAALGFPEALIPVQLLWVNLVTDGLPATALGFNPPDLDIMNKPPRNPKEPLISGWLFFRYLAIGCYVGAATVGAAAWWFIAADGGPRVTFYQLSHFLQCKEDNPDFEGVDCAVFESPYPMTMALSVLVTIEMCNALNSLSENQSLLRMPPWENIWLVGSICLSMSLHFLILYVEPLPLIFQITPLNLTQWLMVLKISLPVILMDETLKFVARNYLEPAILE

| EC50 (SERCA2a [1]; [6]) [µM] | EC50 (SERCA2a [1]; [7]) [µM] | Max increase (%) (SERCA2a [1]; [Ca2+]MAX (pCa 5.4)) | Thalf (Intrinsic clearance) [min] | microsomal CLint at 1 μM (Intrinsic clearance) [µL/min/mg] | EC50 (SERCA2a [4]; [8]) [µM] | EC50 (SERCA2a [4]; [9]) [µM] | Ca2+-Uptake [Ca2+]MAX % effect (SERCA2a [4]; [Ca2+]MAX (pCa 5.4)) [%] | Ca2+-Uptake [Ca2+]MAX EC50 (μM) (SERCA2a [4]; [Ca2+]MAX (pCa 5.4)) | Ca2+-ATPase [Ca2+]MAX % effect (SERCA2a [1]; [Ca2+]MAX (pCa 5.4)) [%] | Ca2+-ATPase [Ca2+]MID % effect (SERCA2a [1]; [Ca2+]MID (pCa 6.2)) [%] | selectivity for SERCA1a (vs SERCA2a), ATPase activity (SERCA1a; [Ca2+]MID) | Ca2+-Uptake [Ca2+]MID % effect (SERCA2a [4]; [Ca2+]MID (pCa 6.2)) [%] | Solubility [5] [µg/mL] | selectivity for SERCA2a relative to SERCA1a, higher efficacy, ATPase activity (SERCA1a; [Ca2+]MAX) | SMILES | IC50 (HEK-293 cells) [µM] | activation of SERCA2a Ca2+-uptake (SERCA2a [2]) [%] | activation of SERCA2a ATPase activity (SERCA2a [3]) [%] | SR Ca2+ load / Ca2+ dynamics (cardiomyocytes) |
| --- | --- | --- | --- | --- | --- | --- | --- | --- | --- | --- | --- | --- | --- | --- | --- | --- | --- | --- | --- |
|  |  |  |  |  |  |  |  |  |  |  |  |  |  |  | Cc1ccc2cccc(NC(=O)c3ccc(OC(C)C)cc3)c2n1 [CDN1163, reference compound] | 63 |  |  |  |
| 5.3 ± 1.8 | 6 ± 1.2 | 57% and 57±13% | 97.6 | 14 ± 1.1 | 1.1 ± 0.73 | 0.46 ± 0.35 |  |  |  |  |  |  |  |  | CCCN(Cc1ccccc1OC)C(=O)c1cc(C)c(C)s1 [Compound 1, N-(2-Methoxybenzyl)-4,5-dimethyl-N-propylthiophene-2-carboxamide] |  | 24 | 58 | increase SR Ca^2+ load; also recorded: increased Ca^2+ dynamics and Ca^2+ load |
| 3.3 ± 0.5 | 3.6 ± 2.8 | 45% and 45±10% | 20.1 | 73 ± 9.3 | 1.1 ± 0.45 | > 50 | 8.8±2.3 | unchanged |  |  |  |  |  |  | CCCN(Cc1ccccc1OC)C(=O)c1cc2c(s1)CCCC2 [Compound 8, N-(2-Methoxybenzyl)-N-propyl-4,5,6,7-tetrahydrobenzo[b]thiophene-2-carboxamide] | 29 ± 18 |  |  |  |
| 5.1 ± 2.1 | 5.3 ± 1.3 | 40±14% | 10.3 | 133 ± 11 | 1.5 ± 0.33 | 1 ± 0.86 | 15±5.9 | increased | 40±14 | 25±7.4 | at least 8 fold | 7.0±3.7 |  |  | CCCN(Cc1ccccc1OC)C(=O)c1cccc(C(F)(F)F)c1 [Compound 21, N-(2-Methoxybenzyl)-N-propyl-3-(trifluoromethyl)benzamide] | 31 ± 16 |  |  |  |
| 4 ± 2.1 | 3.7 ± 0.73 | 53% and 53±7.7% | 74.5 | 15 ± 7.2 | 0.8 ± 0.57 | 0.89 ± 0.4 |  | decreased |  |  |  |  | 507 ± 7 (≈ 1330 µM) |  | CCCN(Cc1ccccc1OC)C(=O)c1ccc(F)c(Br)c1 [Compound 25, 3-Bromo-4-fluoro-N-(2-methoxybenzyl)-N-propylbenzamide] |  |  |  |  |
| 6.3 ± 1.8 | 4.6 ± 2 | 43±6.7% | 34.7 | 37 ± 6.2 | 0.77 ± 0.57 | 0.91 ± 0.85 | 13±5.7 | decreased | 43±6.7 | 24±6.0 |  | 6.0±1.6 |  | at least 8 fold | CCN(Cc1ccccc1OC)C(=O)c1cc(C)c(C)s1 [Compound 32, N-Ethyl-N-(2-methoxybenzyl)-4,5-dimethylthiophene-2-carboxamide] |  |  |  |  |
| 4 ± 0.8 | 3 ± 1 | 72% and 72±8.5% | 16.6 | 83 ± 4.2 | 1.1 ± 0.35 | 0.63 ± 0.21 | 22±5.6 | unchanged | 72±8.5 | 23±6.0 |  | 15±7.0 |  |  | CCCCN(Cc1ccccc1OC)C(=O)c1cc(C)c(C)s1 [Compound 33, N-Butyl-N-(2-methoxybenzyl)-4,5-dimethylthiophene-2-carboxamide] |  |  |  |  |
